Results: ChEMBL document CHEMBL3102820, “Developing bivalent ligands to target CUG triplet repeats, the causative agent of myotonic dystrophy type 1” (J Med Chem, 2013)
The source made the active and inactive calls. The calls are words filed in the database; no cut-off is given here.

Experiments:
Nucleic Acid [1] = assay: Binding affinity to (CUG)12 RNA (unknown origin) assessed as change in melting temperature by thermal denaturation assay; type: nucleic-acid assay
[2] = Inhibition of biotin-labeled (CUG)12 RNA (unknown origin)-MBNL1 interaction by SPR analysis
Outline: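 SPR in 1X PBS with Tween-20 and excess competitor tRNA. Biotinylated (CUG)12 was immobilized on a streptavidin chip and pre-incubated with ligand at varied concentrations to steady-state RU over 150 s. Then 0.65 μM MBNL1 was injected with ligand at the same concentration. Maximum RU at 150 s was converted to % (CUG)12 bound, normalized to the no-ligand value, and fitted for apparent IC50.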

HeLa [3] = assay: Drug uptake in human HeLa cells expressing (CUG)960 RNA at 35 uM after 36 hrs by confocal microscopic analysis; type: ADME, cell-based
Outline: (§1)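 HeLa cells, about 120,000 per well on coverslips, were transfected after 1 day with 500 ng DMPK-CTG960 plasmid (CTG0 plasmid for control cells). Ligand was given at 20, 35 or 50 μM for 36 h. Cells were then fixed and foci stained by FISH with Cy3-(CAG)10, with TO-PRO-3 nuclear stain. Confocal excitation was 405 nm (acridine ligand uptake), 555 nm (Cy3) and 639 nm (TO-PRO-3). Over 100 cells were scored for foci; two-tailed Student t test.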

Nucleic Acid [4] = assay: Binding affinity to (CUG)12 RNA (unknown origin) assessed as change in melting temperature at 1 equiv treated in aqueous solution by thermal denaturation assay; type: nucleic-acid assay; settings: unidentified
HeLa [5] = assay: Binding affinity to (CUG)960 RNA (unknown origin) expressed in human HeLa cells coexpressing GFP-tagged MBNL1 assessed as MBNL1 foci dispersion throughout nucleus at 50 uM after 3 to 10 hrs by live cell microscopic analysis; type: cell-based
Outline: (§2)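 HeLa cells co-transfected with DMPK-CTG960 and GFP-MBNL1 plasmids were grown on a gridded dish so each cell could be relocated by DIC. Ligand was added to 50 μM final. Time-lapse confocal images of GFP-MBNL1 foci and acridine fluorescence were taken before addition and at 3, 6 and 10 h. At 10 h, Z-stacks of 1 μm slices through the whole cell were taken. Untreated cells were imaged the same way.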

[6] = Drug uptake in nucleus of human HeLa cells expressing (CUG)960 RNA at 35 uM after 36 hrs by confocal microscopic analysis; type: ADME, cell-based; outline: as §1
[7] = Binding affinity to 5'-TAMRA-labeled (CUG)6 RNA (unknown origin) by fluorescence titration assay
Outline: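 Steady-state fluorescence titration. Ligand was titrated into 5'-TAMRA-(CUG)6 in 1X PBS, and the drop in TAMRA emission was followed. Normalized intensity was plotted against ligand concentration to give a binding isotherm, which was fitted for KD.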

[8] = Drug uptake in human HeLa cell membrane expressing (CUG)960 RNA coexpressing GFP-tagged MBNL1 at 50 uM after 3 to 10 hrs by live cell microscopic analysis; type: ADME, cell-based; outline: as §2
HeLa [9] = assay: Binding affinity to (CUG)960 RNA (unknown origin) expressed in human HeLa cells coexpressing GFP-tagged MBNL1 assessed as MBNL1 foci dispersion throughout nucleus at Z-plane of cells at 50 uM after 10 hrs by live cell microscopic analysis; type: cell-based; settings: unidentified; outline: as §2
HeLa [10] = assay: Binding affinity to (CUG)960 RNA (unknown origin) expressed in human HeLa cells assessed as foci dispersion at 20 to 50 uM after 36 hrs by confocal microscopic analysis; type: cell-based; outline: as §1
[11] = Drug uptake in human HeLa cell nuclear membrane expressing (CUG)960 RNA coexpressing GFP-tagged MBNL1 at 50 uM after 3 to 10 hrs by live cell microscopic analysis; type: ADME, cell membranes; outline: as §2
[12] = Cytotoxicity against human HeLa cells assessed as cytotoxicity up to 75 uM after 24 hrs by sulforhodamine B assay
Nucleic Acid [13] = assay: Binding affinity to (CUG)12 RNA (unknown origin) assessed as change in melting temperature at 1 equiv treated in 5% DMSO by thermal denaturation assay; type: nucleic-acid assay
[14] = Inhibition of (CUG)12 RNA (unknown origin)-MBNL1 interaction after 10 to 15 mins

Row | IC50 [2] | Drug uptake (HeLa [3]) | Drug uptake [6] | Kd [7] | SMILES | Activity (HeLa [10]) | also measured
1 | 15 µM |  |  |  | CC(=O)NCCCNCCCNCCCNC(=O)c1cccc2c(NCCCCNc3nc(N)nc(N)n3)c3ccccc3nc12 |  | ΔTm (Nucleic Acid [1]): 2.5 °C
2 | 1.1 µM | Active | Active | 0.32 µM | Nc1nc(N)nc(NCCCCNc2c3ccccc3nc3c(C(=O)NCCCNCCCNCCCNC(=O)c4cccc5c(NCCCCNc6nc(N)nc(N)n6)c6ccccc6nc45)cccc23)n1 | Active | ΔTm (Nucleic Acid [4]): 9.3 °C; Activity (HeLa [5]): Active; Drug uptake [8]: Active; Activity (HeLa [9]): Active; Drug uptake [11]: Active; cytotoxicity at 24 h [12]: < 20%
3 | 6 µM |  |  | 3.8 µM | Nc1nc(N)nc(NCCCCNc2c3ccccc3nc3c(C(=O)NCCNCCNCCNCCNC(=O)c4cccc5c(NCCCCNc6nc(N)nc(N)n6)c6ccccc6nc45)cccc23)n1 |  | ΔTm (Nucleic Acid [4]): 9.6 °C
4 | 5 µM | Not Active | Not Active | 4.8 µM | Nc1nc(N)nc(NCCCCNc2c3ccccc3nc3c(C(=O)NCCNCCNCCNC(=O)c4cccc5c(NCCCCNc6nc(N)nc(N)n6)c6ccccc6nc45)cccc23)n1 | inactive | ΔTm (Nucleic Acid [4]): 8.4 °C
5 | 37 µM |  |  |  | Nc1nc(N)nc(NCCCCNc2c3ccccc3nc3c(C(=O)NCCOCCOCCOCCOCCOCCNC(=O)c4cccc5c(NCCCCNc6nc(N)nc(N)n6)c6ccccc6nc45)cccc23)n1 |  | ΔTm (Nucleic Acid [13]): 1.8 °C
6 | 18 µM |  |  | 23 µM | Nc1nc(N)nc(NCCCCNc2c3ccccc3nc3ccc(C(=O)NCCOCCOCCNC(=O)c4ccc5nc6ccccc6c(NCCCCNc6nc(N)nc(N)n6)c5c4)cc23)n1 |  | ΔTm (Nucleic Acid [13]): 2.7 °C
7 | 43 µM |  |  |  | Nc1nc(N)nc(NCCCCNc2c3ccccc3nc3ccc(C(=O)NCCOCCOCCOCCOCCOCCNC(=O)c4ccc5nc6ccccc6c(NCCCCNc6nc(N)nc(N)n6)c5c4)cc23)n1 |  | 
8 | 28 µM |  |  | 75 µM | Nc1nc(N)nc(NCCCCNc2c3ccccc3nc3ccc(C(=O)NCCCOCCOCCOCCCNC(=O)c4ccc5nc6ccccc6c(NCCCCNc6nc(N)nc(N)n6)c5c4)cc23)n1 |  | 
9 |  | Active | Active |  | Nc1nc(N)nc(NCCCCNc2c3ccccc3nc3ccc(C(=O)NCCCNCCCCCCCCNCCCNC(=O)c4ccc5nc6ccccc6c(NCCCCNc6nc(N)nc(N)n6)c5c4)cc23)n1 | inactive | 
10 | 293 µM | Not Active | Not Active | 66 µM | CNC(=O)c1ccc2nc3ccccc3c(NCCCCNc3nc(N)nc(N)n3)c2c1 | inactive | ΔTm (Nucleic Acid [13]): 1.8 °C; cytotoxicity at 24 h [12]: < 20%
11 |  |  |  |  | COc1ccc2nc3cc(Cl)ccc3c(NCCCCNc3nc(N)nc(N)n3)c2c1 |  | IC50 [14]: 46 µM
